# How the values were obtained:
# [1] = system: Mast/stem cell growth factor receptor Kit (Homo sapiens), P10721 [D816V]; assay: Inhibition of c-Kit D816V mutant (unknown origin) using [gamma-33P]ATP assessed as residual activity at 3 uM
# [2] = molecular target: cAMP-dependent protein kinase catalytic subunit PRKX (Homo sapiens) (UniProt P51817); assay: Inhibition of PRKX (unknown origin) using [gamma-33P]ATP assessed as residual activity at 3 uM
# [3] = molecular target: Serine/threonine-protein kinase D3 (Homo sapiens) (UniProt O94806); assay: Inhibition of PRKD3 (unknown origin) using [gamma-33P]ATP assessed as residual activity at 3 uM
# [4] = molecular target: Serine/threonine-protein kinase WNK3 (Homo sapiens) (UniProt Q9BYP7); assay: Inhibition of WNK3 (unknown origin) using [gamma-33P]ATP assessed as residual activity at 3 uM
# [5] = molecular target: Mitogen-activated protein kinase 11 (Homo sapiens) (UniProt Q15759); assay: Inhibition of P38b (unknown origin) using [gamma-33P]ATP assessed as residual activity at 3 uM
# Chain of Mitogen-activated protein kinase 11 (Homo sapiens) (Q15759 whole entry): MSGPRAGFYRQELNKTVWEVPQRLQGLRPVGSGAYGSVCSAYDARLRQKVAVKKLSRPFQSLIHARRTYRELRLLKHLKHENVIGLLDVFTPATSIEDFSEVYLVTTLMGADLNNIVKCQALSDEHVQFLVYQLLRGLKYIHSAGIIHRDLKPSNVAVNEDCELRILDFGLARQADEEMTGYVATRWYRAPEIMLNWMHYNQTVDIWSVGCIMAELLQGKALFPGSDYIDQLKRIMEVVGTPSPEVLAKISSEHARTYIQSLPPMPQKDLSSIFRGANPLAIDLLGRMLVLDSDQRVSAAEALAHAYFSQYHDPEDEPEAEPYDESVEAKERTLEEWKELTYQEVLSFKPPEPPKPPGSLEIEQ
# [6] = molecular target: Hepatocyte growth factor receptor (Homo sapiens) (UniProt P08581); assay: Inhibition of c-MET (unknown origin) using [gamma-33P]ATP assessed as residual activity at 3 uM
# [7] = molecular target: Receptor-type tyrosine-protein kinase FLT3 (Homo sapiens) (UniProt P36888); assay: Inhibition of FLT3 (unknown origin) using [gamma-33P]ATP assessed as residual activity at 3 uM
# Method in brief: (§1)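 Radiometric kinase profiling service covering 288 kinases (261 wild-type, 27 mutant). Inhibition was read as incorporation from [γ-³³P]ATP.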
# [8] = molecular target: Fibroblast growth factor receptor 4 (Homo sapiens) (UniProt P22455); assay: Inhibition of FGFR4 (unknown origin) using [gamma-33P]ATP assessed as residual activity at 3 uM
# Method in brief: (§2)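 Reaction Biology HotSpot radiometric profiling panel of 288 kinases (261 wild-type, 27 mutant). Kinase activity was read out by incorporation of [γ-33P]ATP.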
# [9] = molecular target: Serine/threonine-protein kinase MARK1 (Homo sapiens) (UniProt Q9P0L2); assay: Inhibition of MARK1 (unknown origin) using [gamma-33P]ATP assessed as residual activity at 3 uM
# Method in brief: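 Contract radiometric panel screen of 288 kinases (261 wild-type, 27 mutant). Inhibition was read by [gamma-33P]ATP radioactivity incorporation.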
# [10] = system: Proto-oncogene tyrosine-protein kinase receptor Ret (Homo sapiens), P07949 [V804M]; assay: Inhibition of RET V804M mutant (unknown origin) using [gamma-33P]ATP assessed as residual activity at 3 uM
# Chain of Proto-oncogene tyrosine-protein kinase receptor Ret (Homo sapiens), P07949 [V804M] (P07949 whole entry V804M): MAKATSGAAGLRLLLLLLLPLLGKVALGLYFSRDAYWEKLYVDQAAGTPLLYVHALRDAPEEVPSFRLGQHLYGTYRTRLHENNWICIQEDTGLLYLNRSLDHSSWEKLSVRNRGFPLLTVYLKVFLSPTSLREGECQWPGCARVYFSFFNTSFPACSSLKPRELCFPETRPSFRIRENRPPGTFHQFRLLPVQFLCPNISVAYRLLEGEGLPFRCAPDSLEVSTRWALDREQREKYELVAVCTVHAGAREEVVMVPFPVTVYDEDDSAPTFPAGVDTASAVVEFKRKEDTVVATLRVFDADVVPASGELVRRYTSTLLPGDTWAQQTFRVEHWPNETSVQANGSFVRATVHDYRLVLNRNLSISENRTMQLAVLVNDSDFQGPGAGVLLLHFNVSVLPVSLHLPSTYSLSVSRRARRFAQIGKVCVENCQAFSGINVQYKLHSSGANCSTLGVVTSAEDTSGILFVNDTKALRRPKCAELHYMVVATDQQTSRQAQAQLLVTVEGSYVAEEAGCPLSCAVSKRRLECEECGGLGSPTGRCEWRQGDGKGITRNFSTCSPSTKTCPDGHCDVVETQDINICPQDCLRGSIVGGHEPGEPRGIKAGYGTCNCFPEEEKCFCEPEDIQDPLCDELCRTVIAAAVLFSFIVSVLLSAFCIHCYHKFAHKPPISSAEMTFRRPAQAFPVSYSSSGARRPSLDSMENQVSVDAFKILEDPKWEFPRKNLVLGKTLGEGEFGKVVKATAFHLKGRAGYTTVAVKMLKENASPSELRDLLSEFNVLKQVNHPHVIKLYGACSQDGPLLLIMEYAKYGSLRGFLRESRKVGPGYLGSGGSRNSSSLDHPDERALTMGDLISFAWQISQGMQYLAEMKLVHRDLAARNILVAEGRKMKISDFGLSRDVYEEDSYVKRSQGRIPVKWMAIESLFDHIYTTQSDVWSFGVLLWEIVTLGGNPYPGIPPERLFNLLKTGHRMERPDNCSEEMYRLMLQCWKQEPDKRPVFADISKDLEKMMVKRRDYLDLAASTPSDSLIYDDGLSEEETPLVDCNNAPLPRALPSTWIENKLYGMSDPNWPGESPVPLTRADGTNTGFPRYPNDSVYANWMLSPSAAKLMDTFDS
# [11] = molecular target: Serine/threonine-protein kinase NLK (Homo sapiens) (UniProt Q9UBE8); assay: Inhibition of NLK (unknown origin) using [gamma-33P]ATP assessed as residual activity at 3 uM
# [12] = molecular target: Serine/threonine-protein kinase Sgk1 (Homo sapiens) (UniProt O00141); assay: Inhibition of SGK1 (unknown origin) using [gamma-33P]ATP assessed as residual activity at 3 uM
# [13] = molecular target: Vascular endothelial growth factor receptor 1 (Homo sapiens) (UniProt P17948); assay: Inhibition of FLT1 (unknown origin) using [gamma-33P]ATP assessed as residual activity at 3 uM; method in brief: as §2
# [14] = system: Proto-oncogene tyrosine-protein kinase receptor Ret (Homo sapiens), P07949 [V804L]; assay: Inhibition of RET V804L mutant (unknown origin) using [gamma-33P]ATP assessed as residual activity at 3 uM
# Chain of Proto-oncogene tyrosine-protein kinase receptor Ret (Homo sapiens), P07949 [V804L] (P07949 whole entry V804L): as the sequence (P07949 whole entry V804M) above, with M804L counted along it
# [15] = molecular target: Serine/threonine-protein kinase WNK2 (Homo sapiens) (UniProt Q9Y3S1); assay: Inhibition of WNK2 (unknown origin) using [gamma-33P]ATP assessed as residual activity at 3 uM
# [16] = molecular target: Testis-specific serine/threonine-protein kinase 2 (Homo sapiens) (UniProt Q96PF2); assay: Inhibition of TSSK2 (unknown origin) using [gamma-33P]ATP assessed as residual activity at 3 uM
# Chain of Testis-specific serine/threonine-protein kinase 2 (Homo sapiens) (Q96PF2 whole entry): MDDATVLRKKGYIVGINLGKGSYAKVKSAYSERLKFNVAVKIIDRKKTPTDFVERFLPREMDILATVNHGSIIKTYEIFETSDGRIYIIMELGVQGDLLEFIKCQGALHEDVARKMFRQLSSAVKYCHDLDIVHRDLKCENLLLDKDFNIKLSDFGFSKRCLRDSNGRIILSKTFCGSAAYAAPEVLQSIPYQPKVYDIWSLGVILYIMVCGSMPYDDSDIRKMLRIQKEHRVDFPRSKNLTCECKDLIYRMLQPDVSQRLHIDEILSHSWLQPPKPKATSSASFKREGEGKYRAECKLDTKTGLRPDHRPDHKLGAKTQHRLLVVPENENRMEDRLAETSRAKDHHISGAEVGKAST
# [17] = molecular target: Tyrosine-protein kinase receptor UFO (Homo sapiens) (UniProt P30530); assay: Inhibition of AXL (unknown origin) using [gamma-33P]ATP assessed as residual activity at 3 uM
# Method in brief: (§3)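 Radiometric profiling across 288 kinases (261 wild-type, 27 mutant), run as an outsourced service. Inhibition read out as [gamma-33P]ATP incorporation into substrate.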
# [18] = molecular target: Aurora kinase C (Homo sapiens) (UniProt Q9UQB9); assay: Inhibition of Aurora C (unknown origin) using [gamma-33P]ATP assessed as residual activity at 3 uM; method in brief: as §3
# [19] = molecular target: Cyclin-dependent kinase 2/cyclin A (Homo sapiens) (UniProt P24941+P20248+P78396); assay: Inhibition of CDK2/cyclinA (unknown origin) using [gamma-33P]ATP assessed as residual activity at 3 uM; type: protein-complex assay; method in brief: as §3
# [20] = molecular target: G protein-coupled receptor kinase 4 (Homo sapiens) (UniProt P32298); assay: Inhibition of GRK4 (unknown origin) using [gamma-33P]ATP assessed as residual activity at 3 uM; method in brief: as §1
# [21] = molecular target: Vascular endothelial growth factor receptor 3 (Homo sapiens) (UniProt P35916); assay: Inhibition of FLT4 (unknown origin) using [gamma-33P]ATP assessed as residual activity at 3 uM; method in brief: as §1
# Chain of Vascular endothelial growth factor receptor 3 (Homo sapiens) (P35916 whole entry): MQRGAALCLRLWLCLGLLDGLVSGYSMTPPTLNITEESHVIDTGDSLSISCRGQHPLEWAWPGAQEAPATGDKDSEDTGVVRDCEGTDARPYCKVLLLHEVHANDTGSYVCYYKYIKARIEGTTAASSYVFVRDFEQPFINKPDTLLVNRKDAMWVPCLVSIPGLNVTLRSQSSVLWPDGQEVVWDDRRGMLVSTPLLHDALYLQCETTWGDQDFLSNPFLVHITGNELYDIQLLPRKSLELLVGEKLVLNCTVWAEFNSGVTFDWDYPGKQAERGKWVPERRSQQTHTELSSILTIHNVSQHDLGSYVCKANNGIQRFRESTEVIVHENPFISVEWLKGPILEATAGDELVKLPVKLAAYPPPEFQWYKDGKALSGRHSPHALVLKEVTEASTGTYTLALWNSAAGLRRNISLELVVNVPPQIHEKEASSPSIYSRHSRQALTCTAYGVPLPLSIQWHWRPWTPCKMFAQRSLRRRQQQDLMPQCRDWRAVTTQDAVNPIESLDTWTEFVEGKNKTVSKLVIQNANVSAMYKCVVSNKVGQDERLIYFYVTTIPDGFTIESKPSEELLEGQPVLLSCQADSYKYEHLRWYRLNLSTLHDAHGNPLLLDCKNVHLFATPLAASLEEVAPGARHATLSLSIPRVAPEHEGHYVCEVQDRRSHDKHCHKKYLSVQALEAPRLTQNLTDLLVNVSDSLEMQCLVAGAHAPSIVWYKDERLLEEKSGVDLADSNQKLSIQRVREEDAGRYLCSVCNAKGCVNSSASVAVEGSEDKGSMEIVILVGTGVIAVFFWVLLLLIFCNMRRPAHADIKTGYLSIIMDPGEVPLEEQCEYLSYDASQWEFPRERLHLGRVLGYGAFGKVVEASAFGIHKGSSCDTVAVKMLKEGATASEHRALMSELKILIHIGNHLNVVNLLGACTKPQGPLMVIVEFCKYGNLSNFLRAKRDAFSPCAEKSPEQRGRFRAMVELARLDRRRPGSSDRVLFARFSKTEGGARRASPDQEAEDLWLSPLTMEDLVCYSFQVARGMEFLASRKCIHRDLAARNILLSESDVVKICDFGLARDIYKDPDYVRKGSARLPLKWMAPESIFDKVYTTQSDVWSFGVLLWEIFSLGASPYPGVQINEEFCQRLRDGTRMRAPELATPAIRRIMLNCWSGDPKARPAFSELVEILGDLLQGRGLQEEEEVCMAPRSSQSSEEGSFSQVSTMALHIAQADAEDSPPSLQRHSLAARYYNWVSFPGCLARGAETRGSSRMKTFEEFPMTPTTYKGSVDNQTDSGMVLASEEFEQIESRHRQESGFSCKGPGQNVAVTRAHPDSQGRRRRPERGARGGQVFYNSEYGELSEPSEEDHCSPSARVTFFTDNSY
# [22] = molecular target: Serine/threonine-protein kinase STK11 (Homo sapiens) (UniProt Q15831); assay: Inhibition of LKB1 (unknown origin) using [gamma-33P]ATP assessed as residual activity at 3 uM; method in brief: as §1
# [23] = molecular target: Serine/threonine-protein kinase A-Raf (Homo sapiens) (UniProt P10398); assay: Inhibition of ARAF (unknown origin) using [gamma-33P]ATP assessed as residual activity at 3 uM; method in brief: as §3
# [24] = molecular target: Dual specificity protein kinase CLK1 (Homo sapiens) (UniProt P49759); assay: Inhibition of CLK1 CD (unknown origin) using [gamma-33P]ATP assessed as residual activity at 3 uM; method in brief: as §2
# [25] = molecular target: Serine/threonine-protein kinase TBK1 (Homo sapiens) (UniProt Q9UHD2); assay: Inhibition of TBK1 (unknown origin) using [gamma-33P]ATP assessed as residual activity at 3 uM
# [26] = molecular target: Serine/threonine-protein kinase BRSK1 (Homo sapiens) (UniProt Q8TDC3); assay: Inhibition of BRSK1 (unknown origin) using [gamma-33P]ATP assessed as residual activity at 3 uM; method in brief: as §3
# [27] = molecular target: Serine/threonine-protein kinase PLK1 (Homo sapiens) (UniProt P53350); assay: Inhibition of PLK1 (unknown origin) using [gamma-33P]ATP assessed as residual activity at 3 uM
# [28] = molecular target: BDNF/NT-3 growth factors receptor (Homo sapiens) (UniProt Q16620); assay: Inhibition of TRKB (unknown origin) using [gamma-33P]ATP assessed as residual activity at 3 uM
# Chain of BDNF/NT-3 growth factors receptor (Homo sapiens) (Q16620 32-822 limits assumed): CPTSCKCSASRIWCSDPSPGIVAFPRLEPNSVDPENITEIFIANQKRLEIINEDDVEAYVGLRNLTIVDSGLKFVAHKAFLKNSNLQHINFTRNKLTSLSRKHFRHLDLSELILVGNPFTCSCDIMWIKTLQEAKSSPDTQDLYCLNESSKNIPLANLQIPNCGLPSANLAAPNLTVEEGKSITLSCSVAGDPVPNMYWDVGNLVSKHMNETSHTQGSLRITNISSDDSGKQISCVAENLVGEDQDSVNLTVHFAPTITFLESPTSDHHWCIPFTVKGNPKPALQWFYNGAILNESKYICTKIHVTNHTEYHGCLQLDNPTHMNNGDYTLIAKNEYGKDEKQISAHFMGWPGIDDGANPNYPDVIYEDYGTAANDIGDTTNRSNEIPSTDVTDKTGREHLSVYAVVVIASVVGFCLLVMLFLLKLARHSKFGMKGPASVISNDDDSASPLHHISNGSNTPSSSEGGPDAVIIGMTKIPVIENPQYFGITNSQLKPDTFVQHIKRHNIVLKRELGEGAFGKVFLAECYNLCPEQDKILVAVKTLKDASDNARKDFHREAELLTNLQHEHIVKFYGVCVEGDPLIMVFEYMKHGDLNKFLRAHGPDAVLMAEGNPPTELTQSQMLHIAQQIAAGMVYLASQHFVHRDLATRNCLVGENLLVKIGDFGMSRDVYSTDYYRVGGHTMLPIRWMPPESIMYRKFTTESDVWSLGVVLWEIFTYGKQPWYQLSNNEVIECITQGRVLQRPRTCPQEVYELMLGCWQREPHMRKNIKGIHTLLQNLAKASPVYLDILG
# [29] = molecular target: Casein kinase II subunit alpha' (Homo sapiens) (UniProt P19784); assay: Inhibition of CK2a2 (unknown origin) using [gamma-33P]ATP assessed as residual activity at 3 uM; method in brief: as §2
# [30] = molecular target: Receptor tyrosine-protein kinase erbB-4 (Homo sapiens) (UniProt Q15303); assay: Inhibition of ErbB4 (unknown origin) using [gamma-33P]ATP assessed as residual activity at 3 uM; method in brief: as §2
# [31] = molecular target: Ephrin type-B receptor 3 (Homo sapiens) (UniProt P54753); assay: Inhibition of EPHB3 (unknown origin) using [gamma-33P]ATP assessed as residual activity at 3 uM; method in brief: as §2
# Chain of Ephrin type-B receptor 3 (Homo sapiens) (P54753 whole entry): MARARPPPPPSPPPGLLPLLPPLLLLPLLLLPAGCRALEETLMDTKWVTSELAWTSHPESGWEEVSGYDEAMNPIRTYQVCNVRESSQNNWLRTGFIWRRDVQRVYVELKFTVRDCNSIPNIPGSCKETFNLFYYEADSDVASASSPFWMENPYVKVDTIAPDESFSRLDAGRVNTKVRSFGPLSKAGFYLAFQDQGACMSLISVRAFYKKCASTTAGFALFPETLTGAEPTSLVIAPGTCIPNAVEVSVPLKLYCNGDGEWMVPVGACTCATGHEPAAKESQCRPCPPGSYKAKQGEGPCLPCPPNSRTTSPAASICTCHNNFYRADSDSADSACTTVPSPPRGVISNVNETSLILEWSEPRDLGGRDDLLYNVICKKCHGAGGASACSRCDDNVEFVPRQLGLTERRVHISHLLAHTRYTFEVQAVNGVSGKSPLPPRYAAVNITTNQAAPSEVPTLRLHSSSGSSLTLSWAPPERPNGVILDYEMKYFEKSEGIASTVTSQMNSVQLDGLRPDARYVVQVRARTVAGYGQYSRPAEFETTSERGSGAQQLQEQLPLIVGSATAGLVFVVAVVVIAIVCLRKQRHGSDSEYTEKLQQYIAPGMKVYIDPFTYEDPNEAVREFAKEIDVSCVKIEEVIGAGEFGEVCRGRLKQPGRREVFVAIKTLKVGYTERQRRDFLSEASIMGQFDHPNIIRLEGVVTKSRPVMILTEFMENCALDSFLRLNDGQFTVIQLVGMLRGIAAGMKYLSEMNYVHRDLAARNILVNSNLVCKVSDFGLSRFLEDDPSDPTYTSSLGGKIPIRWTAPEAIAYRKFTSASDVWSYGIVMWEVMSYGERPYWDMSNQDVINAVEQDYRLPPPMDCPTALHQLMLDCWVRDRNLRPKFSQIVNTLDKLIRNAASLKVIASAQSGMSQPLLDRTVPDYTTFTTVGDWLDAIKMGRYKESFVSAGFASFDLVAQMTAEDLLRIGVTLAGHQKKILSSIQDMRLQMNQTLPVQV
compound,measurement,setting,value
CCc1ccc(-c2ccc3c(c2)-c2[nH]ncc2S(=O)(=O)N3C)cc1,Activity,[1],36%
same,Activity,[2],93%
same,Activity,[3],91%
same,Activity,[4],106%
same,Activity,[5],103%
same,Activity,[6],88%
same,Activity,[7],53%
same,Activity,[8],87%
same,Activity,[9],94%
same,Activity,[10],91%
same,Activity,[11],95%
same,Activity,[12],82%
same,Activity,[13],89%
same,Activity,[14],94%
same,Activity,[15],97%
same,Activity,[16],87%
same,Activity,[17],89%
same,Activity,[18],87%
same,Activity,[19],96%
same,Activity,[20],94%
same,Activity,[21],80%
same,Activity,[22],98%
same,Activity,[23],100%
same,Activity,[24],85%
same,Activity,[25],71%
same,Activity,[26],93%
same,Activity,[27],96%
same,Activity,[28],101%
same,Activity,[29],53%
same,Activity,[30],90%
same,Activity,[31],95%

# Source: ChEMBL document CHEMBL2346629, “Discovery and characterization of novel allosteric FAK inhibitors” (Eur J Med Chem, 2013)
